# Measurements pooled from the literature.
# Compare with care: the assays were run in different laboratories.
# Target: Acetylcholinesterase (ache, Electrophorus electricus, UniProt O42275)
# Observed: enzyme activity
# Mode: inhibitor
# Technique: Ellman
SMILES,conditions,IC50 [µM]
O=C(CNC(=S)NN=Cc1ccc([N+](=O)[O-])cc1)c1ccc([N+](=O)[O-])cc1,,446
CC=C1[C@H]2C=C(C)C[C@]1(N)c1cc(F)c(=O)[nH]c1C2,,1.23
CCOc1ccc(C=NNC(=S)NCC(=O)c2ccccc2O)cc1,,420
Cc1c(C(=O)[C@H]2[C@H](c3cn(C)c4ccccc34)[C@H]3CSCN3[C@]23C(=O)Nc2ccccc23)cnn1-c1ccccc1,,> 100
O=C(NCC1CCN(Cc2ccccc2)CC1)c1cc2ccccc2o1,,30
CC(C)c1cc(C(C)C)c(S(=O)(=O)NNC(=O)C(=O)NNS(=O)(=O)c2c(C(C)C)cc(C(C)C)cc2C(C)C)c(C(C)C)c1,with preincubation,4.25
Cc1c(C(=O)[C@H]2[C@H](c3cn(C)c4ccccc34)[C@H]3CCCN3[C@]23C(=O)Nc2cc(Cl)ccc23)cnn1-c1ccccc1,,> 100
C#CCN(C)c1nc(NCCCCC2CCN(Cc3ccccc3)CC2)c(C#N)cc1C#N,,0.00074
CC=C1[C@H]2C=C(C)C[C@]1(N)c1ccc(OC)nc1C2,,3.67
C#CCN(C)c1nc(NCCCC2CCN(Cc3ccccc3)CC2)c(C#N)cc1C#N,,0.00619
COP(=O)(OC)OC(C)=C1CCOC1=O,pH 8,> 1000
CC=C1[C@H]2C=C(C)C[C@]1(N)c1cc(OC)c(=O)[nH]c1C2,,0.16
Cc1c(C(=O)[C@H]2[C@H](c3c[nH]c4ccc(Br)cc34)[C@H]3CCCN3[C@]23C(=O)Nc2ccccc23)cnn1-c1ccccc1,,> 100
CC1=C(C)C(=O)O[C@@H]([C@](C)(O)[C@H]2CC[C@H]3[C@@H]4[C@@H]5O[C@@H]5[C@@]5(O)CC=CC(=O)[C@]5(C)[C@H]4CC[C@]23C)C1,,107
C#CCNC(=O)c1cc2ccc(N(CC)CC)cc2oc1=O,pH 7.6,> 50
CC=C1[C@H]2C=C(C)C[C@]1(N)c1cc(C#N)c(=O)[nH]c1C2,,33.9
Cc1c(C(=O)[C@H]2[C@H](c3c[nH]c4ccccc34)[C@H]3CCCN3[C@]23C(=O)Nc2cc(Cl)ccc23)cnn1-c1ccccc1,,> 100
CC=C1[C@H]2C=C(C)C[C@]1(N)c1cc(C)c(=O)[nH]c1C2,,0.35
Cc1c(C(=O)[C@H]2[C@H](c3c[nH]c4ccccc34)[C@H]3CSCN3[C@]23C(=O)Nc2ccccc23)cnn1-c1ccccc1,,57.1
CC=C1[C@H]2C=C(C)C[C@]1(N)c1cc(I)c(=O)[nH]c1C2,,14.1
COc1cccc2cc(C(=O)NCC3CCN(Cc4ccccc4)CC3)oc12,,19.9
